# Measurements taken from ChEMBL document CHEMBL1128288, “7-Azetidinylquinolones as antibacterial agents. 3. Synthesis, properties and structure-activity relationships of the stereoisomers containing a 7-(3-amino-2-methyl-1-azetidinyl) moiety” (J Med Chem, 1995).
# Columns and labels:
# Pseudomonas aeruginosa [1] = assay: In vitro antibacterial activity measured as minimum inhibitory concentration was evaluated on Pseudomonas aeruginosa ATCC 10145 (Pa).; type: functional
# Procedure, shortened: (§1)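 Serial 2-fold agar dilution in Mueller Hinton medium, run side by side with reference quinolones. Inoculum 10^5 cfu/mL; compound range 0.007–16 µg/mL.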
# Bacillus cereus = assay: In vitro antibacterial activity measured as minimum inhibitory concentration was evaluated on Bacillus cereus ATCC 11778 (Bc).; type: functional; procedure, shortened: as §1
# [2] = mouse, in vivo, po, 50 mg/kg
# Staphylococcus aureus [3] = assay: In vivo efficacy as ED50 against Staphylococcus aureus HS-93 by oral administration in mice.; type: functional
# Procedure, shortened: (§2)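 Mice, 4 groups of 10, infected intraperitoneally with slightly more than the LD100 of the organism. A single oral dose was given immediately after infection, with four doses (one per group) chosen from in vitro activity. Survival was scored after one week. ED50 (total dose, mg/kg, protecting 50%) was interpolated among group survival rates.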
# Enterococcus faecalis = assay: In vitro antibacterial activity measured as minimum inhibitory concentration was evaluated on Streptococcus faecalis ATCC 10541 (Sf).; type: functional; procedure, shortened: as §1
# Staphylococcus aureus [4] = assay: In vitro antibacterial activity measured as minimum inhibitory concentration was evaluated on Staphylococcus aureus ATCC 25178 (Sa).; type: functional; procedure, shortened: as §1
# Proteus vulgaris = assay: In vitro antibacterial activity measured as minimum inhibitory concentration was evaluated on proteus vulgaris ATCC 8427 (Pv).; type: functional; procedure, shortened: as §1
# Escherichia coli [5] = assay: In vivo efficacy as ED50 against Escherichia coli HM-42 by oral administration in mice.; type: functional; procedure, shortened: as §2
# Escherichia coli [6] = assay: In vitro antibacterial activity measured as minimum inhibitory concentration, was evaluated on Escherichia coli ATCC 23559(Ec).; type: functional; procedure, shortened: as §1
# Enterobacter cloacae = assay: In vitro antibacterial activity measured as minimum inhibitory concentration, was evaluated on Enterobacter cloacae ATCC 23355 (Ecl).; type: functional
# Pseudomonas aeruginosa [7] = assay: In vivo efficacy as ED50 against Pseudomonas aeruginosa HS-116 by oral administration in mice.; type: functional; procedure, shortened: as §2
# [8] = test system: Staphylococcus epidermidis; assay: In vitro antibacterial activity measured as minimum inhibitory concentration was evaluated on Staphylococcus epidermidis ATCC 155-1 (Se).; type: functional; procedure, shortened: as §1
# Klebsiella pneumoniae = assay: In vitro antibacterial activity measured as minimum inhibitory concentration was evaluated on klebsiella pneumoniae ATCC 10031 (Kp).; type: functional
# Procedure, shortened: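 Serial 2-fold agar dilution in Mueller Hinton medium, run side by side with reference quinolones.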
# Bacillus subtilis = assay: In vitro antibacterial activity measured as minimum inhibitory concentration was evaluated on Bacillus subtilis ATCC 6633(Bs).; type: functional; procedure, shortened: as §1
# Morganella morganii = assay: In vitro antibacterial activity measured as minimum inhibitory concentration was evaluated on morganella morganii ATCC 8019 (Mm).; type: functional; procedure, shortened: as §1
# [9] = Pseudomonas aeruginosa, ATCC 10145, read-out: MIC
# [10] = Bacillus cereus, ATCC 11778, read-out: MIC
# [11] = Staphylococcus aureus, po, read-out: ED50
# [12] = Enterococcus faecalis, ATCC 10541, read-out: MIC
# [13] = Staphylococcus aureus, ATCC 25178, read-out: MIC
# [14] = Proteus vulgaris, ATCC 8427, read-out: MIC
# [15] = Escherichia coli, po, read-out: ED50
# [16] = Escherichia coli, ATCC 23559, read-out: MIC
# [17] = Enterobacter cloacae, ATCC 23355, read-out: MIC
# [18] = Pseudomonas aeruginosa, po, read-out: ED50
# [19] = Staphylococcus epidermidis, ATCC 155-1, read-out: MIC
# [20] = Klebsiella pneumoniae, ATCC 10031, read-out: MIC
# [21] = Bacillus subtilis, ATCC 6633, read-out: MIC
# [22] = Morganella morganii, ATCC 8019, read-out: MIC
Structure (SMILES),MIC (Pseudomonas aeruginosa [1]; [9]) [µg/mL],MIC (Bacillus cereus; [10]) [µg/mL],AUC [2] [ng·h/mL],ED50 (Staphylococcus aureus [3]; [11]) [mg/kg],MIC (Enterococcus faecalis; [12]) [µg/mL],MIC (Staphylococcus aureus [4]; [13]) [µg/mL],MIC (Proteus vulgaris; [14]) [µg/mL],ED50 (Escherichia coli [5]; [15]) [mg/kg],MIC (Escherichia coli [6]; [16]) [µg/mL],MIC (Enterobacter cloacae; [17]) [µg/mL],ED50 (Pseudomonas aeruginosa [7]; [18]) [mg/kg],"MIC [8, 19] [µg/mL]",MIC (Klebsiella pneumoniae; [20]) [µg/mL],MIC (Bacillus subtilis; [21]) [µg/mL],ED50 (Staphylococcus aureus [3]) [mg/kg],MIC (Proteus vulgaris) [µg/mL],MIC (Klebsiella pneumoniae) [µg/mL],MIC (Morganella morganii; [22]) [µg/mL],other results
"C[C@H]1[C@H](N)CN1c1nc2c(cc1F)c(=O)c(C(=O)O)cn2-c1ccc(F)cc1F (single isomer, unassigned)",0.5,0.06,38200,6.6,0.5,0.06,0.5,4.2,0.06,0.06,156,0.12,0.015,0.015,–,–,–,–,–
C[C@@H]1[C@@H](N)CN1c1c(F)cc2c(=O)c(C(=O)O)cn(C3CC3)c2c1F (stereo in doubt; 22),–,–,–,–,–,–,–,–,–,–,–,–,–,–,9,0.06,0.03,–,MIC (Pseudomonas aeruginosa [1]): 0.25 µg/mL; MIC (Bacillus cereus): 0.06 µg/mL; MIC (Morganella morganii): 0.03 µg/mL; MIC (Enterococcus faecalis): 0.25 µg/mL; MIC (Staphylococcus aureus [4]): 0.06 µg/mL; ED50 (Escherichia coli [5]): 2 mg/kg; MIC (Escherichia coli [6]): 0.015 µg/mL; MIC (Enterobacter cloacae): 0.03 µg/mL; ED50 (Pseudomonas aeruginosa [7]): 22 mg/kg; MIC [8]: 0.06 µg/mL; MIC (Bacillus subtilis): 0.03 µg/mL
CCn1cc(C(=O)O)c(=O)c2c(N)c(F)c(N3C[C@H](N)[C@H]3C)c(F)c21,0.5,0.25,12500,–,0.25,0.12,0.25,–,0.25,0.06,–,0.25,0.25,0.06,–,–,–,0.06,–
C[C@@H]1[C@@H](N)CN1c1nc2c(cc1F)c(=O)c(C(=O)O)cn2C1CC1,2,0.25,22300,–,2,0.5,0.5,–,0.12,0.12,–,0.25,0.06,0.06,–,–,–,0.25,–
C[C@@H]1[C@H](N)CN1c1c(F)cc2c(=O)c(C(=O)O)cn(C3CC3)c2c1F (stereo in doubt; 23),1,0.12,–,–,1,0.12,–,6.2,0.06,0.06,123,0.12,–,0.06,18.6,0.25,0.12,0.12,–
C[C@@H]1[C@@H](N)CN1c1c(F)cc2c(=O)c(C(=O)O)cn(-c3ccc(F)cc3F)c2c1F,0.5,0.12,–,11.2,1,0.12,0.5,3,0.06,0.06,98,0.12,0.06,0.06,–,–,–,0.25,–
C[C@@H]1[C@H](N)CN1c1c(F)cc2c(=O)c(C(=O)O)cn(C3CC3)c2c1F (stereo in doubt; 23c),–,–,–,–,–,–,–,–,–,–,–,–,–,–,5.4,0.12,0.03,–,MIC (Pseudomonas aeruginosa [1]): 0.5 µg/mL; MIC (Bacillus cereus): 0.06 µg/mL; MIC (Morganella morganii): 0.06 µg/mL; MIC (Enterococcus faecalis): 0.5 µg/mL; MIC (Staphylococcus aureus [4]): 0.06 µg/mL; ED50 (Escherichia coli [5]): 6.1 mg/kg; MIC (Escherichia coli [6]): 0.03 µg/mL; MIC (Enterobacter cloacae): 0.03 µg/mL; ED50 (Pseudomonas aeruginosa [7]): 117 mg/kg; MIC [8]: 0.12 µg/mL; MIC (Bacillus subtilis): 0.03 µg/mL
"C[C@H]1[C@H](N)CN1c1c(F)cc2c(=O)c(C(=O)O)cn(C3CC3)c2c1Cl (single isomer, unassigned)",–,0.015,5200,3.6,0.015,0.015,0.015,2.1,0.015,0.015,36,0.015,0.015,0.015,–,–,–,0.015,–
O=C(O)c1cn(C2CC2)c2cc(N3CCNCC3)c(F)cc2c1=O [CIPROFLOXACIN],–,–,2300,–,–,–,–,3,–,–,70,–,–,–,–,–,–,–,–
